In the library only some 3.6% were active in any assay of this set; here they are far more common.
SR-BI DiI inh: mouse SR-BI HDL lipid transfer inhibition | Q61009 | inhibition, % at 12.5 µM | actives 0.96% (n = 320,000) | ldlA[mSR-BI] CHO cells, DiI-HDL uptake fluorescence, 3 h;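 active means mean replicate inhibition of at least 70% and a set share of replicates each scoring 70 or more; inconclusive means meets just one of the two criteria; inactive means fails both criteria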
Target sequence (Q61009 whole entry, looked up): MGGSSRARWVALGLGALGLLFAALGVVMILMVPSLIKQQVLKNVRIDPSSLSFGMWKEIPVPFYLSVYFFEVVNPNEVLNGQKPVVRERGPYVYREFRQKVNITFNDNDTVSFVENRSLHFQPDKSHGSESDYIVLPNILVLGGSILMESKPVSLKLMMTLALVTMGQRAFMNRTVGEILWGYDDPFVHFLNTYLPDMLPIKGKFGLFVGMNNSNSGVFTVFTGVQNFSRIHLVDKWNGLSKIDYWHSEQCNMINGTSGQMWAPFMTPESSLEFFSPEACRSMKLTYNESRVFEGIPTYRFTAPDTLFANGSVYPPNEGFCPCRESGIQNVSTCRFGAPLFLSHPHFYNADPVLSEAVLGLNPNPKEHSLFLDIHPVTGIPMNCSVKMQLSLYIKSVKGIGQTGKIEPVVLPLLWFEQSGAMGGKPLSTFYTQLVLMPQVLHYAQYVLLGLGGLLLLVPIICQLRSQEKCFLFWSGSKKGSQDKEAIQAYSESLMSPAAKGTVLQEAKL
Wnt bcat act: activators of Wnt/beta-catenin signaling; AID 743398; activation, % at 9.35 µM; Wnt/beta-catenin reporter cell assay, activator, plate reader; actives 1.2% (n = 300,000); in the data active means activation above about 30%, passing the limit was not always enough; inconclusive means no clear call, values can overlap the other calls
SR-BI uptake up: enhances SR-BI lipid uptake from DiI-HDL. CHO ldlA[mSR-BI] cells, DiI-HDL uptake fluorescence, 3 h; 100 = double the neutral-control signal. activation, % at 12.5 µM. actives 0.096% (n = 320,000);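 active means mean replicate activation of at least 60% and every replicate at or above 60%; inconclusive means mean or all-replicate condition met, but not both; inactive means mean below 60% and not all replicates reaching 60%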
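Assay system: LDL receptor-deficient CHO ldlA cells overexpressing murine SR-BI / Medium: BSA-supplemented, HEPES-buffered Ham's F12, pH 7.4 / Probe or stimulus: DiI-labelled HDL at 10 µg/mL final / Timing: compound with DiI-HDL co-incubation, 3 h at 37 °C / Technique: bottom-read cell fluorescence after medium removal, ex 550/em 595 nm / Measure: HDL uptake via cellular fluorescence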
HSF1 activator: increases HSF-1 driven luciferase reporter signal. NIH3T3-HGL HSF-1 luciferase reporter, MG132, 8 h; 100% = twice DMSO control signal. activation, % at 9 µM. actives 1.7% (n = 300,000);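 active means mean replicate activation of at least 50% with a set share of replicates each reaching 50%; inconclusive means only one of those two conditions met; inactive means mean below 50% and too few replicates reaching it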
MITF TRPM1 HTS: activators of MITF-driven TRPM1 promoter activity in SK-MEL-5 cells | SK-MEL-5 TRPM1-promoter luciferase, 24 h; % of positive control, neutral wells = 0 | activation, % at 12.5 µM | actives 0.75% (n = 300,000) | AID 588334;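 active means mean activation of at least 80% with every replicate also reaching 80%; inconclusive means mean reaches 80% but some replicate falls short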
Hits are given with their value; – = inactive; ? = inconclusive; · = no result shown.

SMILES	SR-BI DiI inh	Wnt bcat act	SR-BI uptake up	HSF1 activator	MITF TRPM1 HTS
CCCS(=O)(=O)NC(=O)C1(C)CCCN(C(=O)c2cc(C)n(C(C)(C)C)n2)C1 (stereo not given)	·	–	·	·	·
COc1ccc2c(c1)CCc1c(C(=O)N(C)c3ccccc3)noc1-2	–	?	–	69	–
Cc1cc(Br)cn2c(Cc3ccccc3C(F)(F)F)c(-c3cccc(Cl)c3)nc12	·	–	·	·	·
Cc1ccc(C)c(NC(=O)CSc2nnc(CSc3nc(C)cc(C)n3)n2Cc2ccco2)c1	–	–	–	66.1	–
CC(=O)C1CN(S(=O)(=O)c2ccc(C)cc2)C(c2ccccc2)CC1C (stereo not given)	·	–	·	·	·
CS(=O)(=O)N1N=C(c2ccc(Br)cc2)CC1c1cccs1 (stereo not given)	–	·	–	52	–
CCCCN1C(=O)C(=O)N(c2ccccc2)C1=S	–	–	–	–	122
O=c1[nH]c(C2CCN(S(=O)(=O)c3cccc([N+](=O)[O-])c3)CC2)nc2c1nnn2Cc1ccccc1	·	–	·	60.9	–
O=C(CNc1cccc2ccccc12)N/N=C/c1ccc(OC(=O)/C=C/c2ccco2)cc1	–	–	–	–	–
CCc1cc2c(Sc3nc4ccccc4s3)ncnc2s1	–	·	–	99	–
NC(=O)C1CCCN(C(=O)c2ccc3c(c2)NC(=O)CS3)C1 (stereo not given)	–	–	–	·	–
COc1ccc(N/C=C/C(=O)c2ccc(OC)c(OC)c2)cc1	–	–	–	–	–
Cc1cn([C@H]2C[C@H](O)[C@@H](CNCc3ccc(CN(C)S(C)(=O)=O)o3)O2)c(=O)[nH]c1=O	·	–	·	·	·
CCC(=O)NC(=S)Nc1ccc(S(=O)(=O)N2CCN(C)CC2)cc1	–	–	–	79	–
COc1ccc2cc(CN(Cc3ccco3)C(=S)NCC3CCCO3)c(=O)[nH]c2c1 (stereo not given)	–	–	–	55	–
CC(=O)Nc1ccc(/C=N/Nc2nc3ccccc3[nH]2)cc1	–	–	–	127.6	–
O=C(Nc1nc2ccc(F)cc2s1)c1ccc([N+](=O)[O-])o1	·	71	·	·	·
COCCNC(=S)N(C)[C@H]1C[C@H]2c3[nH]c4c(-c5ccccc5)cccc4c3CCN2C[C@H]1[C@H](C)O	·	–	·	·	·
COCCN(C(=O)C1=COCCO1)c1c(N)n(CC(C)C)c(=O)[nH]c1=O	–	–	–	·	–
Cc1ccccc1S(=O)(=O)N1C(c2ccc(Cl)cc2)CC=C(C(=O)O)C1c1cccc(Cl)c1 (stereo not given)	·	–	·	·	·
COc1ccc(OC)c2[nH]c(C(=O)N/N=C/c3ccccc3O)cc12	124	–	–	–	–
O=C(CSc1ncn[nH]1)c1ccccc1	–	–	–	–	·
COC(=O)CCc1sc(Nc2ccccc2)nc1-c1ccc(OC)cc1	–	42.1	–	–	–
C/C(=N/N=C/c1ccccc1O)c1ccccc1O	–	44.3	–	–	–
CC(=O)c1ccc(Oc2ccc(C(C)=O)cc2)cc1	–	–	–	56	–
SMILES	SR-BI DiI inh	Wnt bcat act	SR-BI uptake up	HSF1 activator	MITF TRPM1 HTS
Cc1ccc(SCC2(O)CCN(S(=O)(=O)c3ccc(Cl)cc3)CC2)cc1	–	–	–	–	·
CC(=O)NCCn1ccc2ccccc21	–	·	–	60	–
c1ccc(Nc2nnc(-c3ccc4c(c3)OCO4)o2)cc1	·	–	·	·	·
COc1ccc2c(c1)CCc1c(C(=O)NCc3ccco3)noc1-2	–	–	–	–	100
CC1(C(=O)Nc2ccc(Cl)c(C(F)(F)F)c2)Cc2c(-c3ccc4c(c3)OCO4)ccnc2O1 (stereo not given)	·	–	·	·	·
COc1cc(-c2ccc3oc(-c4ccsc4)cc(=O)c3c2)cc(OC)c1OC	73	–	–	·	–
CCCCS/C(N)=N/N=C/c1ccccc1O	–	·	–	86.6	–
COCCN(C(=O)CSc1nnc(-c2cccc(F)c2)n1N)c1c(N)n(Cc2ccccc2)c(=O)[nH]c1=O	–	–	–	–	–
COCc1nc(-c2ccc(-c3ccc(OC)cc3)nc2OC)no1	–	–	–	–	–
C[C@H](CO)N1C[C@H](C)[C@@H](CN(C)Cc2cccnc2)Oc2ncc(-c3cccc(C#N)c3)cc2C1=O	·	–	·	·	·
Nc1nc2ccccc2n1/N=C/c1ccc([N+](=O)[O-])s1	–	·	–	99.2	–
CC1OC(CCc2cccc(Cl)c2)Cc2[nH][nH]c(=O)c21 (stereo not given)	·	–	·	·	·
Cn1nccc1C(=O)N/N=C/c1ccccc1[N+](=O)[O-]	–	41	–	–	–
CCC(CC)C(=O)N(C)c1c(C)nc2c(OCc3ccccc3C)cccn12	·	–	·	·	·
Cc1cc(NC(=O)c2cnn3c(C(F)(F)F)cc(-c4ccc(Br)cc4)nc23)no1	77	–	–	–	–
CCNC(=O)c1ccccc1NC(=O)C1CC(=O)N(C(C)C)C1 (stereo not given)	–	–	–	–	–
CC1(C(=O)NC2CCCCC2)CCC(=O)N1CC(F)(F)F (stereo not given)	·	–	·	·	·
COc1cc(/C=C2/SC(=S)N(Cc3ccccc3)C2=O)ccc1O	–	–	–	–	·
c1ccc(-c2nnc(-c3c[nH]c4ccccc34)nc2-c2ccccc2)cc1	–	–	–	–	·
O=C(Nc1ccccc1)c1ccc2nc(-c3ccco3)c(-c3ccco3)nc2c1	–	·	–	56	–
Cc1c(C(=O)Nc2cccc(F)c2)cnn1-c1ccccc1	–	–	–	?	109
Cc1ccc2oc(-c3ccccc3)nc2c1	–	·	–	69	–
COc1ccc(NC(=O)CSc2nnc3n2CCCCC3)cc1S(=O)(=O)N(C)C	·	–	·	·	·
CCCOC(=O)c1ccc(-c2ccc(C=O)o2)cc1	–	–	–	66	–
Cc1ccccc1C(=O)Nc1c(C(=O)N2CCCC2)cnn1-c1ccccc1	–	–	–	–	–
SMILES	SR-BI DiI inh	Wnt bcat act	SR-BI uptake up	HSF1 activator	MITF TRPM1 HTS
COc1ccc(C2Nc3ccccc3C(=O)N2Cc2ccco2)cc1COc1ccc(F)cc1 (stereo not given)	–	–	–	103.0	·
Cc1ccc2nc(SCC(=O)N3CCCc4ccccc43)nc(=O)n2c1	–	–	–	·	–
Cc1cc(C(=O)N/N=C/c2cc([N+](=O)[O-])ccc2O)c2ccccc2n1	118	·	–	–	–
Cc1[nH]n(C(N)=S)c(=O)c1N=Nc1ccc(Br)cc1	–	40	–	–	–
NNC(=O)COc1ccc(-c2nccc(-c3ccc(F)cc3)n2)cc1	–	–	–	–	–
O=C1c2ccncc2C(=O)N1CNc1ccc(Cl)cc1	–	59.9	–	–	–
COC(=O)[C@]12C[C@H](CC(=O)NCC34CC5CC(CC(C5)C3)C4)C(=O)N(Cc3ccc4c(c3)OCO4)C1=C[C@H](C(C)(C)C)O[C@@H]2C	·	–	·	·	·
O=C1c2ccccc2C(=O)N1CCC(=O)N1CCCc2ccccc21	–	·	–	58.0	–
c1ccc(CN=C2NN=C(c3cc4ccccc4o3)CS2)cc1	–	·	–	–	–
O=C(NCc1ccco1)c1cccc2c1C(=O)c1ccc(N3CCC(N4CCCCC4)CC3)cc1S2(=O)=O	·	–	·	·	·
COc1cc(C2=NC(CO)(CO)CO2)cc(OC)c1OC	–	–	448.4	–	–
CC(=O)c1c(C)[nH]c(C(=O)Nc2cc(C)cc(C)c2)c1C	83	·	–	–	–
FC(F)(F)c1cccc(NC(=S)NNC(=S)Nc2ccc(Cl)cc2)c1	·	·	·	–	·
